Screens: PubChem BioAssay, several laboratories
697 NFkB inh – lowers PMA/ionomycin-induced NF-kB signal in 697 B cells. 697 B-cell NF-kB luciferase reporter, 16 h. inhibition, % at 4 µM. 330,000 compounds, 0.33% hits; in the data active means inhibition above about 35%
JMJD2C inh – human JMJD2C demethylase inhibition. GST-JMJD2C(1-420) H3K9me3 demethylation, DELFIA europium. AID 2099. 330,000 compounds, 0.069% hits. Q9H3R0. inhibition, % at 2.35 µM;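 active means more than half of a compound's replicate wells show inhibition beyond 50%, single wells judged on their own value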;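 further: signal counts dimethyl H3K9 product captured on neutravidin plate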
GalR3 antag – antagonists of human GalR3. 360,000 compounds, 0.44% hits. AID 651719. HEK293 GalR3-CNG cAMP membrane potential fluorescence; galR3 body fused to GalR1 C-terminus. inhibition, % at 3 µM. O60755;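 active means inhibition above the screen-wide average plus 3 SD, cut at about 13% in these data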;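 further: forskolin and galanin both at EC90 stimulate the cells; cAMP rise reported by CNG channel membrane potential dye signal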
Target sequence (O60755 1-299 limits assumed): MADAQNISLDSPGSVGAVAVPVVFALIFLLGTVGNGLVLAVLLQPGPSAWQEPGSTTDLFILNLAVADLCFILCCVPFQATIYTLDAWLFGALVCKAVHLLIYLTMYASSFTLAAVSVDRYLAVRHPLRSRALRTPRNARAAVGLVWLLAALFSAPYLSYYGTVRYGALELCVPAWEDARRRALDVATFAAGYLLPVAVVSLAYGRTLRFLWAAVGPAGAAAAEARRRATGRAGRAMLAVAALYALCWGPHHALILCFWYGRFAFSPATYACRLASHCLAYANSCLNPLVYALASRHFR
NR2E3 ag-1 – activates human photoreceptor nuclear receptor NR2E3; inhibition of corepressor binding, % at 4.78 µM; 320,000 compounds, 0.12% hits; Q9Y5X4; GST-NR2E3/biotin-RetCOR TR-FRET, 1536-well;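 active means percent inhibition above the cutoff of mean plus 3 SD of all tested compounds, set per screening campaign, cut at about 20% in these data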
Target sequence (Q9Y5X4 whole entry, looked up): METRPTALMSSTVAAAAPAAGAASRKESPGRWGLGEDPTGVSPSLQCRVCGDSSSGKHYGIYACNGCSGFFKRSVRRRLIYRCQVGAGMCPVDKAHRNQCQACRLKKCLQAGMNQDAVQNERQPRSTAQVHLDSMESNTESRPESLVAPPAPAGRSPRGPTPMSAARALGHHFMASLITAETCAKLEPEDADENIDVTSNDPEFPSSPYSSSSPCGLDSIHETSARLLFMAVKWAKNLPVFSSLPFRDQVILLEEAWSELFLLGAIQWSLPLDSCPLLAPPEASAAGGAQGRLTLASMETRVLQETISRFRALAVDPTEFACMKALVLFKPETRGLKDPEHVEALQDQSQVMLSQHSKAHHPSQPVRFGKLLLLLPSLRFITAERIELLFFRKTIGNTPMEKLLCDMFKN
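Material: NR2E3–RetCOR corepressor complex / Incubation: Compound–protein incubation for 5 h at 4 °C / Dosing: compound at 4.8 µM, single dose / Detection: time-resolved FRET / Benchmarks: high control biotin, low control 0.6% DMSO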
Jurkat NFkB inh – lowers PMA/ionomycin-induced NF-kB signal in Jurkat cells; PMA/ionomycin-induced NF-kB luciferase reporter, luminescence; inhibition, % at 4 µM; 330,000 compounds, 0.53% hits; AID 435003; in the data active means inhibition above about 50%
NR2E3 ag-2 – activates human NR2E3 receptor | 360,000 compounds, 0.35% hits | inhibition of corepressor binding, % at 3.98 µM | Q9Y5X4 | CHO-S Gal4-NCOR/VP16-NR2E3 two-hybrid, luciferase;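 active means inhibition above the mean of all tested compounds plus 3 SD, cut at about 70% in these data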;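 further: higher means lower luciferase signal from less NR2E3 corepressor binding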
Jurkat NFkB conf – inhibitors of the PMA/ionomycin-induced NF-kB reporter in Jurkat cells, retest; Jurkat NF-kB luciferase, 16 h; shares compounds with Jurkat NFkB inh; inhibition, % at 4 µM; AID 435020; 2,700 compounds, 27% hits;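 active means inhibition reaching about 45% at 4 µM in either replicate, limit read from the data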
A number is an active result; 0 = inactive; - = no result given. Only some compounds are listed: those with a hit (about 1.5% of all), similar ones and a draw of the others.

SMILES | 697 NFkB inh | JMJD2C inh | GalR3 antag | NR2E3 ag-1 | Jurkat NFkB inh | NR2E3 ag-2 | Jurkat NFkB conf
Nc1c(C(=O)Nc2cccc(C(=O)O)c2)sc2nc3c(cc12)CCCC3 | 0 | 0 | 0 | 0 | 70 | 0 | 0
COc1ccc(-n2ncc3c(NCc4cccnc4)ncnc32)cc1 | 0 | 0 | 0 | 0 | 0 | 0 | -
CC(C)c1ccc(NC(=O)c2cccc(Br)c2)cc1 | 0 | 0 | 0 | 0 | 0 | 0 | 0
Cc1ccc(C(=O)c2coc3ccc(O)c(Cl)c23)cc1 | 0 | 0 | 0 | 0 | 0 | 0 | -
COc1ccccc1CNS(=O)(=O)c1ccc(-c2cc(C)no2)cc1 | 0 | 0 | 0 | 0 | 60 | 0 | 48
COc1cccc(N2CCN(C(=O)c3ccc(CS(=O)c4ccccc4C)o3)CC2)c1 (stereo not drawn) | 0 | 0 | 0 | 0 | 56 | 0 | 36
COc1ccc(-c2csc(N3C(=O)CNC3=S)n2)cc1 | - | 0 | 0 | 0 | - | 0 | -
C#CCNC(=O)C[C@@H]1C[C@@]2(C(=O)OC)CCCCC=C2N(CCCCCCCC)C1=O | - | - | 0 | - | - | 0 | -
COc1cc(-c2noc(C)c2C#Cc2ccsc2)cc(OC)c1OC | 0 | 0 | 0 | 0 | 63 | 0 | 57
CCOc1ccc(NS(=O)(=O)c2ccc(-c3cnc(C4CC4)o3)cc2)cc1 | 0 | 0 | 0 | 0 | 0 | 0 | -
C=CCNc1ncnc2c1cnn2-c1cccc(C)c1 | 0 | 0 | 0 | 0 | 0 | 0 | -
C=CCNc1ncnc2c1cnn2-c1ccc(Cl)cc1 | 0 | 0 | 0 | 0 | 0 | 0 | 0
O=C(NC(=S)Nc1ccccn1)c1ccccc1 | 0 | 0 | 0 | 0 | 0 | 0 | 0
CCN(CC)C(=O)[C@H]1CC(CC(=O)NCc2ccco2)C(=O)N2CCc3c([nH]c4ccc(OC)cc34)[C@]12C (stereo partly drawn) | 0 | - | 0 | - | - | 0 | -
CCCCCCCCCCCCCCCC[n+]1ccc(C(N)=O)cc1 | 0 | - | 0 | 0 | 56 | 0 | 0
COc1cc(C(=O)Nc2ccc(S(=O)(=O)N3CCc4ccccc43)cc2)cc(OC)c1OC | 0 | 0 | 0 | 0 | 0 | 0 | -
O=C(/C=C\Nc1ccc2c(c1)OCO2)c1ccccn1 | 0 | 0 | 0 | 0 | 55 | 0 | 0
COc1ccc(/C=N/NC(=O)c2cccnc2)cc1Cn1nc([N+](=O)[O-])c(Br)c1C | 0 | 0 | 0 | 0 | 52 | - | 0
CCCCCCn1cc(CN2CC(N3CCN(C4CCN(C)CC4)CC3)CS2(=O)=O)nn1 (stereo not drawn) | - | - | 0 | - | - | 0 | -
O=C(CCNS(=O)(=O)c1ccccc1F)OCc1ccccc1Cl | 0 | 0 | 0 | - | 0 | 0 | -
CCC(=O)N1c2ccc(S(=O)(=O)N3CCN(c4ccc([N+](=O)[O-])cc4)CC3)cc2CC1C (stereo not drawn) | 0 | 0 | 0 | 0 | 52 | 0 | 65
COc1ccc(C(=O)N(C)Cc2cnn(Cc3ccccc3)c2)cc1S(=O)(=O)N1CCOCC1 | 0 | 0 | 0 | 0 | 54 | 0 | 0
CCOc1ccc(-c2noc(CCC(=O)NC)n2)cc1OCC | 0 | 0 | 0 | 0 | 0 | 0 | -
Cc1cccc(N(C(=O)CCC(=O)Nc2nccs2)C(C(=O)NC(C)(C)C)c2ccc(O)cc2)c1 (stereo not drawn) | 0 | 0 | 0 | 0 | 0 | 0 | -
CCc1ccc(-c2c(C)sc(NC(C)=O)c2C(N)=O)cc1 | 0 | 0 | 0 | 0 | 0 | 0 | -
SMILES | 697 NFkB inh | JMJD2C inh | GalR3 antag | NR2E3 ag-1 | Jurkat NFkB inh | NR2E3 ag-2 | Jurkat NFkB conf
O=C1NC[C@@H](CCCCN2CCN(Cc3ccccc3)C(=O)C2=O)N(Cc2ccccc2)C1=O | - | - | 0 | - | - | 0 | -
CCCc1cc(C(=O)NNC(=S)NC2CCCCC2)cs1 | 0 | 0 | 0 | 0 | 0 | 0 | -
COc1cc(C(=O)Nc2ccc3c(c2)CCN3C(C)=O)cc(OC)c1OC | 0 | 0 | 0 | 0 | 68 | 0 | 0
NC(=O)CC(NC(=O)Cc1ccc(Br)cc1)c1ccc(NC2CCCC2)c([N+](=O)[O-])c1 (stereo not drawn) | 0 | 0 | 0 | 0 | 51 | 0 | 0
CCOC(=O)c1cnc2c3c(noc13)CCC2 | - | - | 0 | - | - | - | -
NC(=O)CC(NC(=O)Cc1ccc(Br)cc1)c1ccc(NC2CCCCCCC2)c([N+](=O)[O-])c1 (stereo not drawn) | - | - | 0 | - | - | 0 | -
CCN(CC)CCNC(=O)c1ccc(NC(=O)c2cc(S(=O)(=O)N3CCCCC3)ccc2N2CCOCC2)cc1 | - | - | 0 | - | - | 0 | -
O=C(Oc1ccc(F)cc1)c1cccnc1 | 0 | 0 | 0 | 0 | 0 | 0 | -
CCCNC(=O)C1CC(=O)N(c2ccc(OCc3ccc(Cl)cc3)cc2)C1 (stereo not drawn) | 0 | 0 | 0 | 0 | 0 | 0 | -
C#CCN(C[C@@H]1[C@@H](OC(=O)NCC2CCCCC2)[C@@H](OC(=O)NCC2CCCCC2)Cn2c(=O)n(CCCCCC)c(=O)n21)S(=O)(=O)c1ccc(C)cc1 | - | - | 0 | - | - | 0 | -
Fc1ccc(-n2nnc(-c3cccnc3Cl)n2)cc1 | 0 | 0 | 0 | 0 | 0 | 0 | 0
CC1CCCN(C(=O)COC(=O)Cn2cnc3ccccc32)C1 (stereo not drawn) | 0 | 0 | 0 | - | 0 | 0 | -
Cn1cc([N+](=O)[O-])c(C(=O)Nc2ccc(-c3nc4ccccc4o3)cc2)n1 | 0 | 0 | 0 | 0 | 0 | 0 | -
Cn1nnnc1Sc1ncnc2scc(-c3ccc[nH]3)c12 | 0 | 0 | 0 | 0 | 0 | 0 | -
CC(=O)Oc1ccc2c(=O)c(-c3nc4ccccc4s3)coc2c1 | 0 | 0 | 0 | 0 | 0 | 0 | -
COc1ccc(OCC(=O)N/N=C/c2cccn2-c2cccc(C(=O)O)c2)cc1 | 0 | - | 0 | - | 0 | 0 | -
Cc1c(C(=O)Nc2ccc(F)cc2)oc2ccc(S(=O)(=O)N3CCC4(CC3)OCCO4)cc12 | 0 | 0 | 0 | 0 | 0 | 0 | -
COc1ccc(-c2cc3ccccc3cn2)cc1 | 0 | 0 | 0 | 0 | 0 | 0 | 0
COc1ccc(NS(=O)(=O)c2cc(-c3cnc(C4CC4)o3)ccc2C)cc1 | 0 | 0 | 0 | 0 | 59 | 0 | 49
CCNC(=O)O/N=C(\C)c1sc(-c2ccc(Cl)cc2)nc1C | 0 | 0 | 0 | 0 | 0 | 0 | 0
O=C(N/N=C/c1ccccc1)c1[nH]c2ccc(Br)cc2c1-c1ccccc1 | 0 | 0 | 0 | 0 | 58 | 0 | 0
CC1(C)CC(N2CCN(c3ccccc3)CC2)=CC(=[N+]2CCCC2)C1 | 0 | 0 | 0 | 0 | 57 | 0 | 0
COC(=O)c1ccc(NC(=O)c2ccccc2C(=O)Nc2ccc(C(=O)OC)cc2)cc1 | 0 | 0 | 0 | 0 | 0 | 0 | -
CC1=NN(C(N)=S)C(=O)C1N=Nc1ccccc1O (stereo not drawn) | 0 | 0 | 0 | 0 | 0 | 0 | -
O=C(CC1CCCCC1)Nc1nc2ccccc2s1 | 0 | 0 | 0 | 0 | 0 | 0 | -
SMILES | 697 NFkB inh | JMJD2C inh | GalR3 antag | NR2E3 ag-1 | Jurkat NFkB inh | NR2E3 ag-2 | Jurkat NFkB conf
CC(=O)N1CCN(C(=O)c2ccc3c(c2)OCCO3)CC1 | 0 | 0 | 0 | 0 | 0 | 0 | -
CSc1cc(-c2ccncc2)nc(-c2ccc(Cl)cc2)c1 | 0 | 0 | 0 | 0 | 0 | 0 | -
CNc1nc(NCC2CCCCC2)c2sccc2n1 | - | - | 0 | - | - | 0 | -
COc1ccc(CCC(=O)Nc2nc3c(s2)CN(C)CC3)cc1OC | 0 | 0 | 0 | 0 | 0 | 0 | -
CCOC(=O)c1sc(NC(C)=O)cc1C | 0 | 0 | 0 | 0 | 0 | 0 | -
COc1ccc(NC(=O)COc2ccc(C)c(C)c2)cc1S(=O)(=O)N1CCCCC1 | 0 | 0 | 0 | 0 | 0 | 0 | -
